Legend:
[1] = target: T1, Sterol O-acyltransferase 1 (Rattus norvegicus) (UniProt O70536); test: Inhibition of ACAT expressed in rat liver microsomes at 50 ug/ml; details: Microsome
T1 sequence (whole entry): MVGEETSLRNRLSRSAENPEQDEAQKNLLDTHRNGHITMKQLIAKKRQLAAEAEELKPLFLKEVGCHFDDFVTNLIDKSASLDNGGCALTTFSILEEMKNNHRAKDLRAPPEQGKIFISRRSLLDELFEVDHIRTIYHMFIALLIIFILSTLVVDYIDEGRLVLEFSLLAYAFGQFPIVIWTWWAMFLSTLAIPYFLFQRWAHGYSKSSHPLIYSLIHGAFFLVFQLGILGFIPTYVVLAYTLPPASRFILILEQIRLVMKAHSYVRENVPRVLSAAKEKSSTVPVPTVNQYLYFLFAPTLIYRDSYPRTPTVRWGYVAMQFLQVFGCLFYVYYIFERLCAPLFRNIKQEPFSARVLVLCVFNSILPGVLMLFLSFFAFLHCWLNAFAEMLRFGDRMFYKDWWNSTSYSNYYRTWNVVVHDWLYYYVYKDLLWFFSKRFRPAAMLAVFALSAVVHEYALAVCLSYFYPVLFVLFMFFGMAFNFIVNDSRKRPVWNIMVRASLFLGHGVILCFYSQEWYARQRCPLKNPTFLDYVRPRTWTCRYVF
Method in brief: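 Rat liver microsomes were the enzyme source, assayed by a previously described method. Compounds were tested at 50 μg/mL, and the readout was % ACAT inhibition. Values are means of three experiments differing by less than 10%. GERI-BP001M served as reference.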

[2] = target: T2, Sterol O-acyltransferase 2 (Homo sapiens, UniProt O75908); test: Inhibition of human ACAT2 expressed in Hi5 cells; design: species or system BTI-TN-5B1-4
T2 sequence (O75908 whole entry): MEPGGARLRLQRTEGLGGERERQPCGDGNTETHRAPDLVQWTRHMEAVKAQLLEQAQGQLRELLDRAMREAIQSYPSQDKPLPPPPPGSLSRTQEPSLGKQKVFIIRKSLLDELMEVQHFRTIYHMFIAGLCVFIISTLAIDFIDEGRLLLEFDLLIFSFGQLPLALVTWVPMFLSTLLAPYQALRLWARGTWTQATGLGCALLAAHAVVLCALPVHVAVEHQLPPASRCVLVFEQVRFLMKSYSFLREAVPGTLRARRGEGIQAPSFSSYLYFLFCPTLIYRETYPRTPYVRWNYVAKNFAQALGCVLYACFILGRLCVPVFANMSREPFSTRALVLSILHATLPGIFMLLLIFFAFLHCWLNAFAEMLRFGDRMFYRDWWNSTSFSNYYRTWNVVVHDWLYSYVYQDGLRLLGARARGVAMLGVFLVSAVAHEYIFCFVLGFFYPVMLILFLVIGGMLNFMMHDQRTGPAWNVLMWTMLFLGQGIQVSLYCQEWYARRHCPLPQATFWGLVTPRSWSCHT
Method in brief: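 Human ACAT-2 was expressed by baculovirus in Hi5 insect cells, and microsomal fractions of these cells were the enzyme source. Activity was measured by the Brecher and Chan method with slight modification.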

[3] = target: T3, Sterol O-acyltransferase 1 (Homo sapiens, UniProt P35610); test: Inhibition of human ACAT1 expressed in Hi5 cells; design: species or system BTI-TN-5B1-4
T3 sequence (P35610 whole entry): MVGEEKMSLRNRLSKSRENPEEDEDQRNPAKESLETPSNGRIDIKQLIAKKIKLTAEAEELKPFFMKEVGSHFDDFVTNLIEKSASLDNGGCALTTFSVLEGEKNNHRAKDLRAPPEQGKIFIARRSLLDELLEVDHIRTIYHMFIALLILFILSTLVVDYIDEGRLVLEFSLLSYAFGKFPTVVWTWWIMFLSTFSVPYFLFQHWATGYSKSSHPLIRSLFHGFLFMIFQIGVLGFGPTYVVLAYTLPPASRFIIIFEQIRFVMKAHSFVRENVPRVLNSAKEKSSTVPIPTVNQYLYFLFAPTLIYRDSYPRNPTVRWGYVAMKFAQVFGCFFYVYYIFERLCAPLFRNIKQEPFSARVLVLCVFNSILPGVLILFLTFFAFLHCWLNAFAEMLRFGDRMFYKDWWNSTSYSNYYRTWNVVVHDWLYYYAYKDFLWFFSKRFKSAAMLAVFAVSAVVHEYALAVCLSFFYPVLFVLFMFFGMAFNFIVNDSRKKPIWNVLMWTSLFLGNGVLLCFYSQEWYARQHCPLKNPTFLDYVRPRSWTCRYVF

[4] = target: T4, Sterol O-acyltransferase 1 (Rattus norvegicus, UniProt O70536); test: Inhibition of ACAT expressed in rat liver microsomes; design: species or system Microsome
T4 sequence (O70536 whole entry): T1 sequence (whole entry)

With CCCCCCCN(CCCCCSc1ccc(-c2ccccc2)nn1)C(=O)Nc1ccc(F)cc1F the inhibition [1] was 44%.

In the case of CCCCCCCN(CCCCCSc1cc(-c2ccccc2)cnn1)C(=O)Nc1ccc(F)cc1F, the inhibition [1] is reported as 75%.

CCCCCCCN(CCCCCSc1cc(-c2ccccc2)c(-c2ccccc2)nn1)C(=O)Nc1ccc(F)cc1F gave an inhibition [1] of 75%.

CCCCCCCN(CCCCCS(=O)(=O)c1cc(-c2ccccc2)c(-c2ccccc2)nn1)C(=O)Nc1ccc(F)cc1F showed an inhibition [1] of 70%.

In the case of CCCCCCCN(CCCCC[S+]([O-])c1ccc(-c2ccccc2)nn1)C(=O)Nc1ccc(F)cc1F (centres undefined), the inhibition [1] is reported as 55%.

In the case of CCCCCCCN(CCCCCNc1ccc(-c2ccccc2)nn1)C(=O)Nc1ccc(F)cc1F, the IC50 [2] is reported as 2.07 µM, the IC50 [3] is reported as 5.34 µM and the inhibition [1] is reported as 89%. It also gave an IC50 [4] of 1.21 µM.

CCCCCCCN(CCCCCNc1cc(-c2ccccc2)c(-c2ccccc2)nn1)C(=O)Nc1ccc(F)cc1F gave an IC50 [2] of 1.74 µM, an inhibition [1] of 87% and an IC50 [4] of 2.32 µM.

CCCCCCCN(CCCCCNc1cc(-c2ccccc2)cnn1)C(=O)Nc1ccc(F)cc1F was tested, and the IC50 [2] was 101 µM, the inhibition [1] was 46% and the IC50 [4] was 36.4 µM.

CCCCCCCN(CCCCC[S+]([O-])c1cc(-c2ccccc2)cnn1)C(=O)Nc1ccc(F)cc1F (centres undefined) gave an inhibition [1] of 62%.

Work on CCCCCCCN(CCCCC[S+]([O-])c1cc(-c2ccccc2)c(-c2ccccc2)nn1)C(=O)Nc1ccc(F)cc1F (centres undefined) yielded an inhibition [1] of 65%.

Work on CCCCCCCN(CCCCCS(=O)(=O)c1cc(-c2ccccc2)cnn1)C(=O)Nc1ccc(F)cc1F yielded an inhibition [1] of 67%.

With CCCCCCCN(CCCCCS(=O)(=O)c1ccc(-c2ccccc2)nn1)C(=O)Nc1ccc(F)cc1F the inhibition [1] was 43%.

— ChEMBL document CHEMBL1141216, “Mono- or diphenylpyridazines connected to N-(2,4-difluorophenyl)-N'-heptylurea as acyl-CoA:cholesterol acyltransferase inhibitors” (J Med Chem, 2005)
